Changes are numbered by the printed parent chain.
Legend:
Settings in all cases: stereoisomer not certain
OR51B5 (Homo sapiens) = molecular target: T1, OR51B5 (Homo sapiens) (UniProt Q9H339)
T1 sequence (whole entry): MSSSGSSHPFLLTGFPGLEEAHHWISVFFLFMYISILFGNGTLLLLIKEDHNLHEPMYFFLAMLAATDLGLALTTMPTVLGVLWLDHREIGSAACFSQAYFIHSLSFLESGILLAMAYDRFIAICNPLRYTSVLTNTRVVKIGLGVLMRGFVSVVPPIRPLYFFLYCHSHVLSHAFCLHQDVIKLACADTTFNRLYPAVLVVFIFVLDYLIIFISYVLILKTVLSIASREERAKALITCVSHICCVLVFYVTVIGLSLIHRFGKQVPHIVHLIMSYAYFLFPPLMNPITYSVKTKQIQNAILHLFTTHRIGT
Method in brief: (§1)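 Values were gathered from published papers (main text and supplementary material), with extra details requested from the original authors when needed, and checked for typos and inconsistencies. Each receptor–molecule pair is called responsive (active) if the original authors judged the measured signal statistically different from baseline, and non-responsive (inactive) otherwise. Assay methods varied by source, often transient mammalian cell-line luciferase assays. Recorded details include cell line, G-protein, co-transfected protein and tags.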

OR4S2 (Homo sapiens) = molecular target: T2, OR4S2 (Homo sapiens) (UniProt Q8NH73)
T2 sequence (whole entry): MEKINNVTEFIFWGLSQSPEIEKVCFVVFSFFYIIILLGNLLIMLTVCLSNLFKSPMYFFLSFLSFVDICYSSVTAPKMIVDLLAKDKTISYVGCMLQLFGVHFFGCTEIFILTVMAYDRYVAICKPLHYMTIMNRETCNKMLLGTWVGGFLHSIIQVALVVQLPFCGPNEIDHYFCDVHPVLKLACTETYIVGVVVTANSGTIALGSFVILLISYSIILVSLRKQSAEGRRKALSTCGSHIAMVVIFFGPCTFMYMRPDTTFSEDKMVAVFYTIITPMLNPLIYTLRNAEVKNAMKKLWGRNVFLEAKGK
Method in brief: as §1

OR4X1 (Homo sapiens) = molecular target: T3, OR4X1 (Homo sapiens) (UniProt Q8NH49)
T3 sequence (whole entry): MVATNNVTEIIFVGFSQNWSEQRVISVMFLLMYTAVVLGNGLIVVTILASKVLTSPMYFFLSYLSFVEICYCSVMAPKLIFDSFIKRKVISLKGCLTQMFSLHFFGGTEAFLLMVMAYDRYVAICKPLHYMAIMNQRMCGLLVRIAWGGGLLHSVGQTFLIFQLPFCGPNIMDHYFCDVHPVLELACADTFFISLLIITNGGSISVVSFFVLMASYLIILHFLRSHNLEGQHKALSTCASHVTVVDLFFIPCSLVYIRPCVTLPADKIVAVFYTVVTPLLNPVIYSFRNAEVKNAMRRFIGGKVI
Method in brief: as §1

OR4X2 (Homo sapiens) = molecular target: T4, OR4X2 (Homo sapiens) (UniProt Q8NGF9)
T4 sequence (whole entry): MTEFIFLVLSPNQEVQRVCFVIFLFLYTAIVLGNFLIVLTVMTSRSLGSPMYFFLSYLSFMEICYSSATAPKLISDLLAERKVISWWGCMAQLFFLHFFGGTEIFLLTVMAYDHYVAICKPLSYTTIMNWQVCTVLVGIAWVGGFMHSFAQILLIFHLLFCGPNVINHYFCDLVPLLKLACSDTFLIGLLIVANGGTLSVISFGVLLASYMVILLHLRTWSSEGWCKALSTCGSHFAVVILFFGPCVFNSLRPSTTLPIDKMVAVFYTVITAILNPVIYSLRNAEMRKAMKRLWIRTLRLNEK
Method in brief: as §1

OR51A2 (Homo sapiens) = molecular target: T5, OR51A2 (Homo sapiens) (UniProt Q8NGJ7)
T5 sequence (whole entry): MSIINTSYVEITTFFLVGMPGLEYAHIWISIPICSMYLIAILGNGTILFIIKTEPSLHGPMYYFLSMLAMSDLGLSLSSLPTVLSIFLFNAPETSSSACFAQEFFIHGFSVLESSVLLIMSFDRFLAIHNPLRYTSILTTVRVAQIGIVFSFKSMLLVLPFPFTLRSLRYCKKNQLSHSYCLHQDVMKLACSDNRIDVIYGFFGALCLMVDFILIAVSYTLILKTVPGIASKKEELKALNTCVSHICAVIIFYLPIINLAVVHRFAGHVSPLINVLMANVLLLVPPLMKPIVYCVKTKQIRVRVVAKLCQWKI
Method in brief: as §1

OR51A4 (Homo sapiens) = molecular target: T6, OR51A4 (Homo sapiens) (UniProt Q8NGJ6)
T6 sequence (whole entry): T5 sequence (whole entry) with G59E, T94I, S97N, S167N, P227L, E235Q, G267R, M288T, K289N, W311R
Method in brief: as §1

OR51A7 (Homo sapiens) = molecular target: T7, OR51A7 (Homo sapiens) (UniProt Q8NH64)
T7 sequence (whole entry): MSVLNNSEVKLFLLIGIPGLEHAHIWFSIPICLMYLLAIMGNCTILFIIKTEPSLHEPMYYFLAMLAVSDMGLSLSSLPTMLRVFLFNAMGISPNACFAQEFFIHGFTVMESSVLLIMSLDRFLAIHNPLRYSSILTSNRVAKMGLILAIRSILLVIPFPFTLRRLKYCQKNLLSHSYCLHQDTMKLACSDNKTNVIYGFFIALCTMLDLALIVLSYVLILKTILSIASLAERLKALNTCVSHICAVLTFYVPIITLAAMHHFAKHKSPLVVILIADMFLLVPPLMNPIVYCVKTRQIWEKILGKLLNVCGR
Method in brief: as §1

OR51B2 (Homo sapiens) = molecular target: T8, OR51B2 (Homo sapiens) (UniProt Q9Y5P1)
T8 sequence (whole entry): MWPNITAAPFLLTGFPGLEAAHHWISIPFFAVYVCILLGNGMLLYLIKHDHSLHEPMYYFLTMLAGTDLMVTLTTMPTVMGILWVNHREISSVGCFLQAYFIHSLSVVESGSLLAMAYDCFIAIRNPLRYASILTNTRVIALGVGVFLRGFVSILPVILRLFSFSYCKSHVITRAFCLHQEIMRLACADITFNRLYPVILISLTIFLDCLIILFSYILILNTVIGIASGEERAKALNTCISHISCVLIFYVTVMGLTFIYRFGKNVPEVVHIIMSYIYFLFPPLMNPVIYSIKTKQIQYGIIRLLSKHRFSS
Method in brief: as §1

OR51B4 (Homo sapiens) = molecular target: T9, OR51B4 (Homo sapiens) (UniProt Q9Y5P0)
T9 sequence (whole entry): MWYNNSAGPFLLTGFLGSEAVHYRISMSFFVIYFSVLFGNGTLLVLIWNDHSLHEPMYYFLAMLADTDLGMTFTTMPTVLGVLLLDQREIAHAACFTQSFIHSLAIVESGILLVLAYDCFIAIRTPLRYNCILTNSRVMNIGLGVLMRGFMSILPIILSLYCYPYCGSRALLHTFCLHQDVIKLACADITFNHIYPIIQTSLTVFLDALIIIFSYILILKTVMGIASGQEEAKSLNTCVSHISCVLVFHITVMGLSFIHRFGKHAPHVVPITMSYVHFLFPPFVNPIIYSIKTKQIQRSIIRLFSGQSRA
Method in brief: as §1

OR51B6 (Homo sapiens) = molecular target: T10, OR51B6 (Homo sapiens) (UniProt Q9H340)
T10 sequence (whole entry): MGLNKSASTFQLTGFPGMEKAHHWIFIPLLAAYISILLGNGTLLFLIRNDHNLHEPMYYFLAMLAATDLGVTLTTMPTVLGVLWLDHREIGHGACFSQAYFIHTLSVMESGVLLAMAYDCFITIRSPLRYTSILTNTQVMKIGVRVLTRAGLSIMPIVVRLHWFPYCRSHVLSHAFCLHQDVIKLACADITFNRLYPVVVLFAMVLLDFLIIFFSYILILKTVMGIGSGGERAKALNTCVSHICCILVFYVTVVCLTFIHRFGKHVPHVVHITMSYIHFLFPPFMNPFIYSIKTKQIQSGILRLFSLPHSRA
Method in brief: as §1

OR51D1 (Homo sapiens) = molecular target: T11, OR51D1 (Homo sapiens) (UniProt Q8NGF3)
T11 sequence (whole entry): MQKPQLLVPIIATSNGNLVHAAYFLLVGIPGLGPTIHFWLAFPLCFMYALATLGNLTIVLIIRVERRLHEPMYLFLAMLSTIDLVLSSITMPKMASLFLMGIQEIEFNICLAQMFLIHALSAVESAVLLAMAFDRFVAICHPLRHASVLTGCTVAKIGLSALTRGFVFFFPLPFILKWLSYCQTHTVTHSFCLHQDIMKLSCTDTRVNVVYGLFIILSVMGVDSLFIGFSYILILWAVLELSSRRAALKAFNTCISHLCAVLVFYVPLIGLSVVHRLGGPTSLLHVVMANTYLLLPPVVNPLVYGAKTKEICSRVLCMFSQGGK
Method in brief: as §1

OR51E1 (Homo sapiens) = molecular target: T12, OR51E1 (Homo sapiens) (UniProt Q8TCB6)
T12 sequence (whole entry): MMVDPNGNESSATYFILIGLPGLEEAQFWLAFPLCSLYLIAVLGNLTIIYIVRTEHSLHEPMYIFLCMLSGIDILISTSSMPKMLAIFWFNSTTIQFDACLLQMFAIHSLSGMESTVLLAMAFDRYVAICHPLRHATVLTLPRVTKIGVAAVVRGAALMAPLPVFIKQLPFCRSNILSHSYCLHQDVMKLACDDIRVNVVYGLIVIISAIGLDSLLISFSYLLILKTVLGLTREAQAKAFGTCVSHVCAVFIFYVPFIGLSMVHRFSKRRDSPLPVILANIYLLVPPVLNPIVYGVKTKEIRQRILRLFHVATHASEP
Method in brief: as §1

OR51E2 (Homo sapiens) = molecular target: T13, OR51E2 (Homo sapiens) (UniProt Q9H255)
T13 sequence (whole entry): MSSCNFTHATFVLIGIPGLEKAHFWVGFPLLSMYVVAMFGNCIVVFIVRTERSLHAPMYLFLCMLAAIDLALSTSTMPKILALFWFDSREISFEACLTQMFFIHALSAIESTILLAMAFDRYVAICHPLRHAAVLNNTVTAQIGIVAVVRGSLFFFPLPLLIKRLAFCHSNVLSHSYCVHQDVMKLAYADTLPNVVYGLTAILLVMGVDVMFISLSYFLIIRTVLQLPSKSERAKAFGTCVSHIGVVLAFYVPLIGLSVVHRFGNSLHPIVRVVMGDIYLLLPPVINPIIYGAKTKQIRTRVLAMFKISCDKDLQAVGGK
Method in brief: as §1

OR51F2 (Homo sapiens) = molecular target: T14, OR51F2 (Homo sapiens) (UniProt Q8NH61)
T14 sequence (whole entry): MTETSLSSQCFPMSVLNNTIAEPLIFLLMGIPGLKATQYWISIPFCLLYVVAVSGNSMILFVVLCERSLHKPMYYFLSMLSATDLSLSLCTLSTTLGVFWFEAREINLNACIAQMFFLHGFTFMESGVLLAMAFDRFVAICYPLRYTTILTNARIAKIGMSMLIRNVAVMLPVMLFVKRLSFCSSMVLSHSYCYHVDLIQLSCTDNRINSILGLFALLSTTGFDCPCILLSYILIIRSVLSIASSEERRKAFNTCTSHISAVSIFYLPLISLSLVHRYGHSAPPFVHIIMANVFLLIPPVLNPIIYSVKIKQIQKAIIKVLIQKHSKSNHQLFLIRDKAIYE
Method in brief: as §1

OR51G1 (Homo sapiens) = molecular target: T15, OR51G1 (Homo sapiens) (UniProt Q8NGK1)
T15 sequence (whole entry): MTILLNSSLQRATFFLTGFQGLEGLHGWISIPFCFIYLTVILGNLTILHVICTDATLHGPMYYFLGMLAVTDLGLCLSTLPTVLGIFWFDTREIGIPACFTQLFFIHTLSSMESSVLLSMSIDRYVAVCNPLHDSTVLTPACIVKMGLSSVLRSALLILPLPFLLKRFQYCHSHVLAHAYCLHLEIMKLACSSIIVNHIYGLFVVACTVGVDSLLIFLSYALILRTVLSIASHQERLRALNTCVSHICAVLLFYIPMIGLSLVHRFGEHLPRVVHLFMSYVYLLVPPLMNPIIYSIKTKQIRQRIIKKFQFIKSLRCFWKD
Method in brief: as §1

OR51G2 (Homo sapiens) = molecular target: T16, OR51G2 (Homo sapiens) (UniProt Q8NGK0)
T16 sequence (whole entry): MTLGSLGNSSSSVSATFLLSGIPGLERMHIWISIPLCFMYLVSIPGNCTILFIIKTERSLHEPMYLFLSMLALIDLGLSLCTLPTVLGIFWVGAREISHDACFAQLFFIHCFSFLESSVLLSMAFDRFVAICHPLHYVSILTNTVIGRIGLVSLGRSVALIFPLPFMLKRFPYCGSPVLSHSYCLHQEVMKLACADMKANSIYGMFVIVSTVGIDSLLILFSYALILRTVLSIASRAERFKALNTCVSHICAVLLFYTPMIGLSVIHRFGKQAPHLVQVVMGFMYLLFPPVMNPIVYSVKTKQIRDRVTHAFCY
Method in brief: as §1

OR51I1 (Homo sapiens) = molecular target: T17, OR51I1 (Homo sapiens) (UniProt Q9H343)
T17 sequence (whole entry): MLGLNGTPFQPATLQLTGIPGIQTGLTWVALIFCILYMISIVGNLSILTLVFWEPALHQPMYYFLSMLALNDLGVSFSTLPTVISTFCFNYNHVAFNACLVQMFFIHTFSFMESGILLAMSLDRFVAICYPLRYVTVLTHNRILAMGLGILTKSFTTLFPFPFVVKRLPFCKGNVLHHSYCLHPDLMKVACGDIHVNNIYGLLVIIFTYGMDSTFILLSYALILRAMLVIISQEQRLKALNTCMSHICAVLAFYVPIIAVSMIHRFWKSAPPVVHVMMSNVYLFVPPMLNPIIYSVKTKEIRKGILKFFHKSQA
Method in brief: as §1

OR51F1 (Homo sapiens) = molecular target: T18, OR51F1 (Homo sapiens) (UniProt A6NGY5)
T18 sequence (whole entry): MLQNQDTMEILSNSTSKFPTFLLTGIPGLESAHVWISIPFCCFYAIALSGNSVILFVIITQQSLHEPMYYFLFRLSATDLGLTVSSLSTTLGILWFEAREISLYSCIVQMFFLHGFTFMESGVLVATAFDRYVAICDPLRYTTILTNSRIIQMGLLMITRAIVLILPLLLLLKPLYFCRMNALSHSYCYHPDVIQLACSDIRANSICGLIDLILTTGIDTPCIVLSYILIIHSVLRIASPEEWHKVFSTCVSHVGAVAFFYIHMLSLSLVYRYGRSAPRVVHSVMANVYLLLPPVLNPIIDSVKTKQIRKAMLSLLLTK
Method in brief: as §1

OR51H1 (Homo sapiens) = OR51H1 (Homo sapiens) (UniProt Q8NH63)
Sequence of OR51H1 (Homo sapiens) (Q8NH63 whole entry): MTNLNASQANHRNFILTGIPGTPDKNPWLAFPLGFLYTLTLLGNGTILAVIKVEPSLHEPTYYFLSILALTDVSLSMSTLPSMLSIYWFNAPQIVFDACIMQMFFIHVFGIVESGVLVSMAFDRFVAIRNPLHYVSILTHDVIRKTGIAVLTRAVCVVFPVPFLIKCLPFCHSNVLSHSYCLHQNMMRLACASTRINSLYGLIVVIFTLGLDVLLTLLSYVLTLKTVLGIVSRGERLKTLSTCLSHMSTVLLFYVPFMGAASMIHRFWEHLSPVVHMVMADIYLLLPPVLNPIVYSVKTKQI
Method in brief: as §1

Measured: odorant receptor agonist call

CCCCCCCCCCCCCCCCCC(=O)OCC
inactive: OR51B5 (Homo sapiens)

CC1=NC(C)C(C)S1 (stereo unspecified)
not listed: OR51F1 (Homo sapiens) | OR51H1 (Homo sapiens)
inactive: all other assays above

CC1CCCCCCCCCCCCC(=O)C1 (stereo unspecified)
not listed: OR51E1 (Homo sapiens)
inactive: all other assays above
